Data set [1] is described as follows: Oral bioavailability in rat at 3 mg/kg administered as cassette dose measured by UPLC-MS/MS. Type of data set: ADME, organism-based. Conditions: in vivo. In short, it runs like this:
(§1)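 Ester prodrugs are given to rats by oral gavage, some as a cassette with another ester. F is the percent absolute oral bioavailability of the parent, corrected for the MW difference between prodrug and parent.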

Data set [2] in a line: Inhibition of bacterial beta-lactamase KPC-2 using imipenem as substrate preincubated for 15 mins followed by substrate addition and measured after 10 mins by spectrophotometric analysis. Also noted: species or system Bacteria. In short, it runs like this:
(§2)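 IC50 is the mean of duplicate runs on separate days. A run was repeated automatically if it differed by more than 20% from the previous result.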

A short description of data set [3]: Inhibition of bacterial beta-lactamase OXA-48 using nitrocefin as substrate preincubated for 15 mins followed by substrate addition and measured after 10 mins by spectrophotometric analysis. Also noted: species or system Bacteria. In short, it runs like this: as §2
Data set [4] in a line: Inhibition of bacterial beta-lactamase SHV-5 using cefotaxime as substrate preincubated for 15 mins followed by substrate addition and measured after 10 mins by spectrophotometric analysis. Also on record: species or system Bacteria. In short, it runs like this: as §2
Data set [5] relates to Escherichia coli. Kind of data set: Antibacterial activity against Escherichia coli 664507 expressing OXA-48 assessed as concentration required to restore ceftibuten activity incubated for 16 to 20 hrs in presence of 1 ug/ml ceftibuten by broth microdilution method. Type of data set: functional. Conditions: time 16-20 hrs. In short, it runs like this:
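Tested against a 25-strain challenge panel of clinical E. coli and K. pneumoniae isolates carrying ESBL (n = 5), KPC (n = 11), class C (n = 4) or OXA-48 (n = 5) β-lactamases. Ceftibuten was held at 1 μg/mL while the BLI concentration varied. The read-out was the BLI concentration that rescued ceftibuten activity.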
In general terms: In broth dilution the organism is exposed to a series of concentrations in liquid medium.

For data set [6], the system named is Klebsiella pneumoniae. Kind of data set: Antibacterial activity against Klebsiella pneumoniae 196477 expressing AmpC/CMY-2/TEM-1/CTX-M-15 assessed as concentration required to restore ceftibuten activity incubated for 16 to 20 hrs in presence of 1 ug/ml ceftibuten by broth microdilution method. Type of data set: functional. Conditions: time 16-20 hrs.
A short description of data set [7]: Inhibition of bacterial beta-lactamase AmpC using nitrocefin as substrate preincubated for 15 mins followed by substrate addition and measured after 10 mins by spectrophotometric analysis. Also on record: species or system Bacteria. Put shortly: as §2
In data set [8] the test system is Klebsiella pneumoniae. Kind of data set: Antibacterial activity against Klebsiella pneumoniae expressing SHV-12/TEM-1 assessed as concentration required to restore ceftibuten activity incubated for 16 to 20 hrs in presence of 1 ug/ml ceftibuten by broth microdilution method. Type of data set: functional. Conditions: time 16-20 hrs.
The subject of data set [9] is Klebsiella pneumoniae. Kind of data set: Antibacterial activity against Klebsiella pneumoniae expressing OXA-48 assessed as concentration required to restore ceftibuten activity incubated for 16 to 20 hrs in presence of 1 ug/ml ceftibuten by broth microdilution method. Type of data set: functional. Conditions: time 16-20 hrs.
Data set [10] relates to Klebsiella pneumoniae. Kind of data set: Antibacterial activity against Klebsiella pneumoniae 156309 expressing SHV-11/TEM-1/KPC-2 assessed as concentration required to restore ceftibuten activity incubated for 16 to 20 hrs in presence of 1 ug/ml ceftibuten by broth microdilution method. Conditions: time 16-20 hrs. Type of data set: functional.
Data set [11] relates to Escherichia coli. Kind of data set: Antibacterial activity against Escherichia coli J53 expressing SHV-5/TEM-1/AmpC assessed as concentration required to restore ceftibuten activity incubated for 16 to 20 hrs in presence of 1 ug/ml ceftibuten by broth microdilution method. The data set is classed as functional. Conditions: time 16-20 hrs.
Data set [12] has as its system Escherichia coli. Kind of data set: Antibacterial activity against Escherichia coli expressing CTX-M-15/TEM-1 assessed as concentration required to restore ceftibuten activity incubated for 16 to 20 hrs in presence of 1 ug/ml ceftibuten by broth microdilution method. Conditions: time 16-20 hrs. Type of data set: functional.
The test system of data set [13] is Escherichia coli. Kind of data set: Antibacterial activity against Escherichia coli 786978 expressing KPC assessed as concentration required to restore ceftibuten activity incubated for 16 to 20 hrs in presence of 1 ug/ml ceftibuten by broth microdilution method. The data set is classed as functional. Conditions: time 16-20 hrs.
The nature of data set [14]: Oral bioavailability in rat at 10 mg/kg administered as cassette dose measured by UPLC-MS/MS. Type of data set: ADME, organism-based. Conditions: in vivo. In short, it runs like this: as §1
The mark [15] stands for this setting: 10 mg/kg, in the assay text read “measured” for “administered as cassette dose measured”.

pIC50: −log10 of the molar value.

A word on the bioavailability: it is the share of a dose that reaches the circulation, judged against a reference dose that is usually intravenous. Low values mean little systemic uptake, high ones much systemic uptake. Turning to `CC(C)(C)C(=O)OCOC(=O)c1cccc2c1OB(O)[C@@H](NC(=O)CCNS(C)(=O)=O)C2`, the bioavailability in data set [1] is less than 5%.
One may read the pIC50 as the negative decadic logarithm of the IC50, by convention in mol/L. For `C#CCCC(=O)N[C@H]1Cc2cccc(C(=O)O)c2OB1O`, the pIC50 in data set [2] is 7.51; in data set [3], 6.20; in data set [4], 7.77; in data set [7], 8.22. In addition, the Activity is 0.5 µg/mL in data set [5]; 0.06 µg/mL in data set [6]; 0.06 µg/mL in [8]; 4 µg/mL in data set [9]; 2 µg/mL in [10]; 1 µg/mL in [11]. The results for the Activity in [12] and in data set [13] were 0.25 µg/mL and 1 µg/mL, respectively.
For `CC(F)(F)CCC(=O)N[C@H]1Cc2cccc(C(=O)O)c2OB1O`, the pIC50 in [2] is 7.39; in [3], 5.62; in data set [7], 8.15. In addition, the Activity came to 0.25 µg/mL in data set [5]; 0.12 µg/mL in data set [6]; 0.03 µg/mL in [8]; 4 µg/mL in data set [9]; 4 µg/mL in data set [10]; 0.03 µg/mL in data set [11]. The Activity in data set [12] came out at 0.5 µg/mL; in data set [13], 1 µg/mL.
As to `CCC(=O)N[C@H]1Cc2cccc(C(=O)OCOC(=O)OC(CC)CC)c2OB1O`, in [14], the bioavailability was found to be 33%.
With `O=C(CCC(F)(F)F)N[C@H]1Cc2cccc(C(=O)O)c2OB1O`, the pIC50 is 7.37 in [2], 5.79 in data set [3], 8.10 in data set [4] and 8.05 in [7]. The Activity in data set [5] is 0.25 µg/mL; in data set [6], 0.5 µg/mL; in data set [8], 0.06 µg/mL; in data set [9], 8 µg/mL; in [10] it was 2 µg/mL; in data set [11], 0.03 µg/mL. The Activity in data set [12] and in [13] was 1 µg/mL each time.
For `CCC(=O)N[C@H]1Cc2cccc(C(=O)OCOC(C)=O)c2OB1O`, in [14], the bioavailability was determined as 10%.
As to `CCOC(=O)c1cccc2c1OB(O)[C@@H](NC(=O)CCC(N)=O)C2`, in data set [1], the bioavailability is less than 5%.
Still for that read-out and setting: next, `CC(C)(C)C(=O)OCOC(=O)c1cccc2c1OB(O)[C@@H](NC(=O)CCC(N)=O)C2`: less than 5%.
Consider `CC(C)(C)C(=O)OCOC(=O)c1cccc2c1OB(O)[C@@H](NC(=O)CCC#N)C2`, for which the bioavailability in data set [14] (setting [15]) was determined as 20%.
As for `CC(=O)CCC(=O)N[C@H]1Cc2cccc(C(=O)OCOC(=O)C(C)(C)C)c2OB1O`, the bioavailability in data set [14] (setting [15]) was 95%.
In turn, `CCC(=O)N[C@H]1Cc2cccc(C(=O)OCOC(=O)C(C)C)c2OB1O` returned a bioavailability in data set [14] of 38%.
Same read-out and setting: for `CCC(=O)N[C@H]1Cc2cccc(C(=O)OCOC(=O)OC3CCCC3)c2OB1O` the value was 24%.
With `NC(=O)CCC(=O)N[C@H]1Cc2cccc(C(=O)O)c2OB1O`, the pIC50 in data set [2] is 7.16; in [3], 5.75; in data set [4], 6.29; in [7] it was 8.22. Moreover, the Activity in data set [5] turned out to be 0.06 µg/mL; in data set [6], 0.016 µg/mL; in [8] it was 0.12 µg/mL; in data set [9] it was 0.5 µg/mL; in [10], 2 µg/mL; in [11], 2 µg/mL. Also, the results for the Activity in [12] and in [13] were 0.12 µg/mL and 1 µg/mL, respectively.
In [1], `CCOC(=O)c1cccc2c1OB(O)[C@@H](NC(=O)CC)C2` displayed a bioavailability of less than 5%.
The compound `CCOC(=O)c1cccc2c1OB(O)[C@@H](NC(=O)CCNS(N)(=O)=O)C2` returned a bioavailability in [1] of less than 5%.
With `N#CCCC(=O)N[C@H]1Cc2cccc(C(=O)O)c2OB1O`, the pIC50 in [2] is 7.48; in data set [3], 6.16; in [4] it was 7.92; in data set [7], 7.85. In addition, the Activity amounted to 0.12 µg/mL in data set [5]; 0.03 µg/mL in data set [6]; 0.06 µg/mL in [8]; 2 µg/mL in data set [9]; 2 µg/mL in data set [10]; 0.03 µg/mL in [11]. The Activity in [12] turned out to be 0.12 µg/mL; in [13], 0.5 µg/mL.
`CCOC(C)(C)C(=O)OCOC(=O)c1cccc2c1OB(O)[C@@H](NC(=O)CC)C2` had a bioavailability in data set [14] of 28%.
Consider `CCCC(=O)N[C@H]1Cc2cccc(C(=O)O)c2OB1O`, for which the pIC50 in data set [2] was 7.03; in data set [3] it was 6.37; in data set [4], 7.44; in data set [7], 8.05. Further, the Activity in data set [5] is 0.25 µg/mL; in data set [6] it was 0.03 µg/mL; in data set [8], 0.12 µg/mL; in data set [9], 1 µg/mL; in [10] it was 1 µg/mL; in data set [11], 0.016 µg/mL. The Activity in [12] stood at 0.12 µg/mL; in data set [13], 0.5 µg/mL.
As to `NS(=O)(=O)CCC(=O)N[C@H]1Cc2cccc(C(=O)O)c2OB1O`, the pIC50 in data set [2] was 7.46; in [3], 5.07; in data set [4], 8.10; in data set [7] it was 8.52. Moreover, the Activity was 0.12 µg/mL in [5]; 0.03 µg/mL in [6]; 0.06 µg/mL in data set [8]; 2 µg/mL in data set [9]; 2 µg/mL in data set [10]; 0.12 µg/mL in data set [11]. Moreover, the values for the Activity in data set [12] and in data set [13] were 0.25 µg/mL and 1 µg/mL, respectively.
For `CCC(=O)N[C@H]1Cc2cccc(C(=O)OCOC(=O)C3CCCC3)c2OB1O`, the bioavailability in [14] came out at 19%.
On to `CS(=O)(=O)NCCC(=O)N[C@H]1Cc2cccc(C(=O)O)c2OB1O`, for which the pIC50 was 7.55 in [2], 5.33 in data set [3], 7.92 in data set [4] and 8.30 in data set [7]. For the same compound, the Activity in [5] is 0.03 µg/mL; in [6], 0.03 µg/mL; in data set [8] it was 0.016 µg/mL; in data set [9], 2 µg/mL; in data set [10], 1 µg/mL; in data set [11], 0.016 µg/mL. The Activity was found to be 0.12 µg/mL in data set [12] and 0.5 µg/mL in data set [13].
On to `CCCC(=O)N[C@H]1Cc2cccc(C(=O)OCOC(=O)C(C)(C)C)c2OB1O`, for which the F in data set [1] (3 mg/kg) worked out at 31%.
On to `CCC(=O)N[C@H]1Cc2cccc(C(=O)OCOC(=O)OC(C)C)c2OB1O`, for which the bioavailability in [14] amounted to 23%.

For the origin of these results see ChEMBL document CHEMBL5034013, “Discovery of VNRX-7145 (VNRX-5236 Etzadroxil): An Orally Bioavailable β-Lactamase Inhibitor for Enterobacterales Expressing Ambler Class A, C, and D Enzymes” (J Med Chem, 2021).
